Reference: ChEMBL document CHEMBL1129454, “HIV protease inhibitory bis-benzamide cyclic ureas: a quantitative structure-activity relationship analysis” (J Med Chem, 1996)
pKi: −log10 of the molar value. The source made the active and inactive calls. No cut-off for these calls is given here.

Columns and labels:
[1] = target: T1, Human immunodeficiency virus type 1 protease (Human immunodeficiency virus 1, UniProt Q72874); test: Binding affinity for HIV-1 protease
How it was run: (§1)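 Cleavage products were separated by anion-exchange HPLC and the product quantified by fluorescence. Each compound was assayed at least twice and the mean reported; assay SD <±40%.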

[2] = target: T1, Human immunodeficiency virus type 1 protease; test: Inhibitory activity against HIV-1 protease; how it was run: as §1
[3] = system: Human immunodeficiency virus 1; test: The concentration required to inhibit HIV-1 RNA synthesis by 90%. Viral RNA quantified by a sandwich hybridization assay; type: functional
How it was run: (§2)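 Susceptible T-cell lines grown in individual microtiter wells were infected with HIV. Cell-associated viral RNA was measured by RNA hybridization 3 days after infection. […] Assay SD was <±37%. Cytotoxicity was scored separately by tetrazolium dye metabolism, because RNA assay results are valid only at non-cytotoxic doses.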

[4] = target: T1, Human immunodeficiency virus type 1 protease; test: Binding affinity was evaluated on HIV Protease enzyme; not active; how it was run: as §1
T-cell = test: The concentration of the antiviral compound required to inhibit HIV RNA synthesis by 90%. viral RNA was quantified by sandwich hybridization assay; not active; type: functional, cell-based; how it was run: as §2
[5] = target: T1, Human immunodeficiency virus type 1 protease; test: Binding affinity was evaluated with recombinant single chain dimeric HIV protease enzyme with a fluorescent substrate; not active; how it was run: as §1

O=C(NO)c1cccc(CN2C(=O)N(Cc3cccc(C(=O)NO)c3)[C@H](Cc3ccccc3)[C@H](O)[C@@H](O)[C@H]2Cc2ccccc2)c1
pKi [1]: 10.70
pKi [2]: 10.70
IC90 ([3]; Human immunodeficiency virus 1): 448 nM

O=C(Nc1nnc(C(F)(F)F)s1)c1cccc(CN2C(=O)N(Cc3cccc(C(=O)Nc4nnc(C(F)(F)F)s4)c3)[C@H](Cc3ccccc3)[C@H](O)[C@@H](O)[C@H]2Cc2ccccc2)c1
pKi [2]: 9.74
IC90 ([3]; Human immunodeficiency virus 1): 74.8 nM

O=C(Nc1nncs1)c1cccc(CN2C(=O)N(Cc3cccc(C(=O)Nc4nncs4)c3)[C@H](Cc3ccccc3)[C@H](O)[C@@H](O)[C@H]2Cc2ccccc2)c1
pKi [2]: 9.96
IC90 ([3]; Human immunodeficiency virus 1): 51.3 nM

Cc1cc(C)nc(NC(=O)c2cccc(CN3C(=O)N(Cc4cccc(C(=O)Nc5cc(C)cc(C)n5)c4)[C@H](Cc4ccccc4)[C@H](O)[C@@H](O)[C@H]3Cc3ccccc3)c2)c1
pKi [1]: 10.70
pKi [2]: 10.80
IC90 ([3]; Human immunodeficiency virus 1): 6.6 nM

O=C(Nc1ccccc1)c1cccc(CN2C(=O)N(Cc3cccc(C(=O)Nc4ccccc4)c3)[C@H](Cc3ccccc3)[C@H](O)[C@@H](O)[C@H]2Cc2ccccc2)c1
pKi [1]: 9.43
pKi [2]: 9.37
IC90 ([3]; Human immunodeficiency virus 1): 510 nM

NNC(=O)c1cccc(CN2C(=O)N(Cc3cccc(C(=O)NN)c3)[C@H](Cc3ccccc3)[C@H](O)[C@@H](O)[C@H]2Cc2ccccc2)c1
pKi [1]: 10.74
pKi [2]: 10.74
IC90 ([3]; Human immunodeficiency virus 1): 884 nM

O=C(Nc1nc2ccccc2[nH]1)c1cccc(CN2C(=O)N(Cc3cccc(C(=O)Nc4nc5ccccc5[nH]4)c3)[C@H](Cc3ccccc3)[C@H](O)[C@@H](O)[C@H]2Cc2ccccc2)c1
IC90 ([3]; Human immunodeficiency virus 1): 3.9 nM

NC(=O)c1cccc(CN2C(=O)N(Cc3cccc(C(N)=O)c3)[C@H](Cc3ccccc3)[C@H](O)[C@@H](O)[C@H]2Cc2ccccc2)c1
pKi [1]: 10.22
pKi [2]: 10.41
IC90 ([3]; Human immunodeficiency virus 1): 709 nM

Cc1csc(NC(=O)c2cccc(CN3C(=O)N(Cc4cccc(C(=O)Nc5nc(C)cs5)c4)[C@H](Cc4ccccc4)[C@H](O)[C@@H](O)[C@H]3Cc3ccccc3)c2)n1
pKi [2]: 10.60
IC90 ([3]; Human immunodeficiency virus 1): 4.1 nM

O=C1N(Cc2ccc(CO)cc2)[C@H](Cc2ccccc2)[C@H](O)[C@@H](O)[C@@H](Cc2ccccc2)N1Cc1ccc(CO)cc1 [DMP-323]
IC90 ([3]; Human immunodeficiency virus 1): 115 nM

O=C(Nc1ccc(Br)cn1)c1cccc(CN2C(=O)N(Cc3cccc(C(=O)Nc4ccc(Br)cn4)c3)[C@H](Cc3ccccc3)[C@H](O)[C@@H](O)[C@H]2Cc2ccccc2)c1
pKi [1]: 10.40
pKi [2]: 10.46
IC90 ([3]; Human immunodeficiency virus 1): 28.2 nM

O=C(Nc1ccncc1)c1cccc(CN2C(=O)N(Cc3cccc(C(=O)Nc4ccncc4)c3)[C@H](Cc3ccccc3)[C@H](O)[C@@H](O)[C@H]2Cc2ccccc2)c1
pKi [1]: 9.39
pKi [2]: 9.39
IC90 ([3]; Human immunodeficiency virus 1): 93.7 nM

CONC(=O)c1cccc(CN2C(=O)N(Cc3cccc(C(=O)NOC)c3)[C@H](Cc3ccccc3)[C@H](O)[C@@H](O)[C@H]2Cc2ccccc2)c1
pKi [1]: 10.10
pKi [2]: 10.35
IC90 ([3]; Human immunodeficiency virus 1): 214 nM

COC(=O)c1cccc(CN2C(=O)N(Cc3cccc(C(=O)OC)c3)[C@H](Cc3ccccc3)[C@@H]3OC(C)(C)O[C@H]3[C@H]2Cc2ccccc2)c1
Ki [4]: Not Active
IC90 (T-cell): inactive
Ki [5]: Not Active

CC(C)(C)NC(=O)c1cccc(CN2C(=O)N(Cc3cccc(C(=O)NC(C)(C)C)c3)[C@H](Cc3ccccc3)[C@H](O)[C@@H](O)[C@H]2Cc2ccccc2)c1
pKi [1]: 8.59
pKi [2]: 8.62
IC90 ([3]; Human immunodeficiency virus 1): 717 nM

CNC(=O)c1cccc(CN2C(=O)N(Cc3cccc(C(=O)NC)c3)[C@H](Cc3ccccc3)[C@H](O)[C@@H](O)[C@H]2Cc2ccccc2)c1 (stereo in doubt; 6)
pKi [1]: 10.22
pKi [2]: 10.18
IC90 [3]: 80.5 nM

CC(C)NC(=O)c1cccc(CN2C(=O)N(Cc3cccc(C(=O)NC(C)C)c3)[C@H](Cc3ccccc3)[C@H](O)[C@@H](O)[C@H]2Cc2ccccc2)c1
pKi [1]: 9.24
pKi [2]: 9.24
IC90 ([3]; Human immunodeficiency virus 1): 266 nM

O=C(NCC(F)(F)F)c1cccc(CN2C(=O)N(Cc3cccc(C(=O)NCC(F)(F)F)c3)[C@H](Cc3ccccc3)[C@H](O)[C@@H](O)[C@H]2Cc2ccccc2)c1
pKi [1]: 9.68
pKi [2]: 9.68
IC90 ([3]; Human immunodeficiency virus 1): 92.5 nM

Cc1ccnc(NC(=O)c2cccc(CN3C(=O)N(Cc4cccc(C(=O)Nc5cc(C)ccn5)c4)[C@H](Cc4ccccc4)[C@H](O)[C@@H](O)[C@H]3Cc3ccccc3)c2)c1
pKi [1]: 10.52
pKi [2]: 10.57
IC90 ([3]; Human immunodeficiency virus 1): 7.7 nM

Cc1ccnc(NC(=O)c2cccc(CN3C(=O)N(Cc4cccc(C(=O)Nc5nccc(C)n5)c4)[C@H](Cc4ccccc4)[C@H](O)[C@@H](O)[C@H]3Cc3ccccc3)c2)n1
pKi [1]: 9.92
pKi [2]: 9.94
IC90 ([3]; Human immunodeficiency virus 1): 124 nM

N#CCNC(=O)c1cccc(CN2C(=O)N(Cc3cccc(C(=O)NCC#N)c3)[C@H](Cc3ccccc3)[C@H](O)[C@@H](O)[C@H]2Cc2ccccc2)c1
pKi [1]: 10.20
pKi [2]: 10.20
IC90 ([3]; Human immunodeficiency virus 1): 596 nM

CCCCNC(=O)c1cccc(CN2C(=O)N(Cc3cccc(C(=O)NCCCC)c3)[C@H](Cc3ccccc3)[C@H](O)[C@@H](O)[C@H]2Cc2ccccc2)c1
pKi [1]: 9.37
pKi [2]: 9.37
IC90 ([3]; Human immunodeficiency virus 1): 255 nM

Cc1coc(NC(=O)c2cccc(CN3C(=O)N(Cc4cccc(C(=O)Nc5nc(C)co5)c4)[C@H](Cc4ccccc4)[C@H](O)[C@@H](O)[C@H]3Cc3ccccc3)c2)n1
pKi [2]: 10.19
IC90 ([3]; Human immunodeficiency virus 1): 59.6 nM

CCCNC(=O)c1cccc(CN2C(=O)N(Cc3cccc(C(=O)NCCC)c3)[C@H](Cc3ccccc3)[C@H](O)[C@@H](O)[C@H]2Cc2ccccc2)c1
pKi [1]: 9.55
pKi [2]: 9.44
IC90 ([3]; Human immunodeficiency virus 1): 259 nM

O=C(Nc1cccnc1)c1cccc(CN2C(=O)N(Cc3cccc(C(=O)Nc4cccnc4)c3)[C@H](Cc3ccccc3)[C@H](O)[C@@H](O)[C@H]2Cc2ccccc2)c1
pKi [1]: 9.54
pKi [2]: 9.54
IC90 ([3]; Human immunodeficiency virus 1): 123 nM

CC(C)CN(C[C@@H](O)[C@H](Cc1ccccc1)NC(=O)O[C@H]1CCOC1)S(=O)(=O)c1ccc(N)cc1
IC90 ([3]; Human immunodeficiency virus 1): 46 nM

Cc1cccnc1NC(=O)c1cccc(CN2C(=O)N(Cc3cccc(C(=O)Nc4ncccc4C)c3)[C@H](Cc3ccccc3)[C@H](O)[C@@H](O)[C@H]2Cc2ccccc2)c1
pKi [1]: 9.59
pKi [2]: 9.59
IC90 ([3]; Human immunodeficiency virus 1): 50.3 nM

O=C(Nc1ncccn1)c1cccc(CN2C(=O)N(Cc3cccc(C(=O)Nc4ncccn4)c3)[C@H](Cc3ccccc3)[C@H](O)[C@@H](O)[C@H]2Cc2ccccc2)c1
pKi [1]: 9.82
pKi [2]: 9.82
IC90 ([3]; Human immunodeficiency virus 1): 220 nM

O=C(Nc1cnccn1)c1cccc(CN2C(=O)N(Cc3cccc(C(=O)Nc4cnccn4)c3)[C@H](Cc3ccccc3)[C@H](O)[C@@H](O)[C@H]2Cc2ccccc2)c1
pKi [1]: 10.70
pKi [2]: 10.74
IC90 ([3]; Human immunodeficiency virus 1): 3.5 nM

CCNC(=O)c1cccc(CN2C(=O)N(Cc3cccc(C(=O)NCC)c3)[C@H](Cc3ccccc3)[C@H](O)[C@@H](O)[C@H]2Cc2ccccc2)c1
pKi [1]: 9.68
pKi [2]: 9.68
IC90 ([3]; Human immunodeficiency virus 1): 139 nM

O=C(Nc1ncc[nH]1)c1cccc(CN2C(=O)N(Cc3cccc(C(=O)Nc4ncc[nH]4)c3)[C@H](Cc3ccccc3)[C@H](O)[C@@H](O)[C@H]2Cc2ccccc2)c1
pKi [2]: 10.85
IC90 ([3]; Human immunodeficiency virus 1): 45.5 nM

CNC(=O)c1cccc(CN2C(=O)N(Cc3cccc(C(=O)NC)c3)[C@H](Cc3ccccc3)[C@H](O)[C@@H](O)[C@H]2Cc2ccccc2)c1 (stereo in doubt; 31)
pKi [2]: 8.72

O=C(Nc1nccs1)c1cccc(CN2C(=O)N(Cc3cccc(C(=O)Nc4nccs4)c3)[C@H](Cc3ccccc3)[C@H](O)[C@@H](O)[C@H]2Cc2ccccc2)c1
IC90 ([3]; Human immunodeficiency virus 1): 1.7 nM

CC(C)(C)NC(=O)[C@@H]1CN(Cc2cccnc2)CCN1C[C@@H](O)C[C@@H](Cc1ccccc1)C(=O)NC1c2ccccc2C[C@H]1O (single isomer, unassigned)
IC90 ([3]; Human immunodeficiency virus 1): 50 nM

Cc1cnc(NC(=O)c2cccc(CN3C(=O)N(Cc4cccc(C(=O)Nc5ncc(C)s5)c4)[C@H](Cc4ccccc4)[C@H](O)[C@@H](O)[C@H]3Cc3ccccc3)c2)s1
pKi [2]: 10.85
IC90 ([3]; Human immunodeficiency virus 1): 17.8 nM

CC(C)(C)NC(=O)[C@@H]1C[C@@H]2CCCC[C@@H]2CN1C[C@@H](O)[C@H](Cc1ccccc1)NC(=O)[C@H](CC(N)=O)NC(=O)c1ccc2ccccc2n1
IC90 ([3]; Human immunodeficiency virus 1): 10.4 nM

Cc1cccc(NC(=O)c2cccc(CN3C(=O)N(Cc4cccc(C(=O)Nc5cccc(C)n5)c4)[C@H](Cc4ccccc4)[C@H](O)[C@@H](O)[C@H]3Cc3ccccc3)c2)n1
pKi [1]: 10.70
pKi [2]: 10.70
IC90 ([3]; Human immunodeficiency virus 1): 3.2 nM

CC(C)c1nc(CN(C)C(=O)N[C@H](C(=O)N[C@@H](Cc2ccccc2)C[C@H](O)[C@H](Cc2ccccc2)NC(=O)OCc2cncs2)C(C)C)cs1 [RITONAVIR]
IC90 ([3]; Human immunodeficiency virus 1): 76 nM

O=C(Nc1ccc(C(F)(F)F)cn1)c1cccc(CN2C(=O)N(Cc3cccc(C(=O)Nc4ccc(C(F)(F)F)cn4)c3)[C@H](Cc3ccccc3)[C@H](O)[C@@H](O)[C@H]2Cc2ccccc2)c1
pKi [1]: 10.05
pKi [2]: 10.07
IC90 ([3]; Human immunodeficiency virus 1): 63.4 nM

O=C(Nc1ccccn1)c1cccc(CN2C(=O)N(Cc3cccc(C(=O)Nc4ccccn4)c3)[C@H](Cc3ccccc3)[C@H](O)[C@@H](O)[C@H]2Cc2ccccc2)c1
pKi [1]: 11.00
pKi [2]: 10.37
IC90 ([3]; Human immunodeficiency virus 1): 2.8 nM

Cc1ccc(NC(=O)c2cccc(CN3C(=O)N(Cc4cccc(C(=O)Nc5ccc(C)cn5)c4)[C@H](Cc4ccccc4)[C@H](O)[C@@H](O)[C@H]3Cc3ccccc3)c2)nc1
pKi [1]: 11.00
pKi [2]: 10.96
IC90 ([3]; Human immunodeficiency virus 1): 3.1 nM

O=C(Nc1ncc(Cl)cc1Cl)c1cccc(CN2C(=O)N(Cc3cccc(C(=O)Nc4ncc(Cl)cc4Cl)c3)[C@H](Cc3ccccc3)[C@H](O)[C@@H](O)[C@H]2Cc2ccccc2)c1
pKi [1]: 9.62
pKi [2]: 9.61
IC90 ([3]; Human immunodeficiency virus 1): 43 nM

O=C(Nc1ccc(Cl)cn1)c1cccc(CN2C(=O)N(Cc3cccc(C(=O)Nc4ccc(Cl)cn4)c3)[C@H](Cc3ccccc3)[C@H](O)[C@@H](O)[C@H]2Cc2ccccc2)c1
pKi [1]: 11.00
pKi [2]: 10.92
IC90 ([3]; Human immunodeficiency virus 1): 14.7 nM
